Residues, ends and D or L forms follow the SMILES beside them. *: point of attachment. X1 = CC(=O)N[C@@H]1[C@@H](O[C@@H]2O[C@H](CO)[C@H](O)[C@H](O)[C@H]2O)[C@@H](O)[C@@H](CO)O[C@@H]1*

Drawing on ChEMBL document CHEMBL1140117, “Structure-activity relationship studies for the peptide portion of the bladder epithelial cell antiproliferative factor from interstitial cystitis patients” (2008), this text covers Activity for 2 compounds.

A short description of this assay: Antiproliferative activity against human bladder epithelial cells assessed as inhibition of [3H]thymidine incorporation after 48 hrs relative to as-APF. Also noted: scale not given: the % may be the effect or the level left. In kind it is functional, Epithelial cell. Put shortly: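 Primary normal human bladder epithelial cells, explanted from cystoscopy biopsies, plated at 1.5 × 10⁴ cells/well in MEM with 10% heat-inactivated FBS. Congeners dissolved in acetonitrile/water (1:1), added in serum-free MEM in 10-fold dilutions up to the 25 µM assay cutoff. Incubated 48 h at 37 °C, 5% CO₂. ³H-thymidine uptake counted on filters. Activity expressed relative to the standard control run on each plate. Triplicates, at least two runs, ANOVA.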
(Uptake of a labelled nucleoside into DNA is a usual measure of proliferation.)

For the compound `CC(=O)N[C@H]1[C@@H](O[C@H](C)[C@H](NC(=O)[C@@H](N)Cc2ccc(O)cc2)C(=O)N[C@H](C(=O)N2CCC[C@H]2C(=O)N[C@@H](C)C(=O)N[C@@H](C)C(=O)N[C@H](C(=O)N[C@H](C(=O)N[C@H](C(=O)N[C@@H](C)C(=O)O)C(C)C)C(C)C)C(C)C)C(C)C)O[C@H](CO)[C@H](O)[C@@H]1O[C@@H]1O[C@H](CO)[C@H](O)[C@H](O)[C@H]1O` (H-YT(X1)VPAAVVVA-OH), the Activity amounted to 1%. The value for `CC(=O)N[C@H]1[C@@H](O[C@H](C)[C@H](N)C(=O)N[C@H](C(=O)N2CCC[C@H]2C(=O)N[C@@H](C)C(=O)N[C@@H](C)C(=O)N[C@H](C(=O)N[C@H](C(=O)N[C@H](C(=O)N[C@@H](CC(C)C)C(=O)O)C(C)C)C(C)C)C(C)C)C(C)C)O[C@H](CO)[C@H](O)[C@@H]1O[C@@H]1O[C@H](CO)[C@H](O)[C@H](O)[C@H]1O` (H-T(X1)VPAAVVVL-OH) was 0.01%.
